Data on one compound can be found in paper PMC9279629 (Acta Pharmaceutica Sinica. B, 2021).

The term IC50 denotes the point on the concentration scale where inhibition reaches its midpoint.

The target of one assay is PDE10A (Homo sapiens, UniProt Q9Y233). The experiment in a line: PDE10A inhibition, fluorescence polarization. In kind it is biochemical. Summed up: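 Test compound was dissolved in DMSO, stored at −20 °C and tested in a 10-point, 3-fold serial dilution from a top concentration of 1 µmol/L (n = 3). Enzyme activity was read by fluorescence polarization, and IC50 was derived from the concentration–response data.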
Chain of PDE10A (Q9Y233 whole entry): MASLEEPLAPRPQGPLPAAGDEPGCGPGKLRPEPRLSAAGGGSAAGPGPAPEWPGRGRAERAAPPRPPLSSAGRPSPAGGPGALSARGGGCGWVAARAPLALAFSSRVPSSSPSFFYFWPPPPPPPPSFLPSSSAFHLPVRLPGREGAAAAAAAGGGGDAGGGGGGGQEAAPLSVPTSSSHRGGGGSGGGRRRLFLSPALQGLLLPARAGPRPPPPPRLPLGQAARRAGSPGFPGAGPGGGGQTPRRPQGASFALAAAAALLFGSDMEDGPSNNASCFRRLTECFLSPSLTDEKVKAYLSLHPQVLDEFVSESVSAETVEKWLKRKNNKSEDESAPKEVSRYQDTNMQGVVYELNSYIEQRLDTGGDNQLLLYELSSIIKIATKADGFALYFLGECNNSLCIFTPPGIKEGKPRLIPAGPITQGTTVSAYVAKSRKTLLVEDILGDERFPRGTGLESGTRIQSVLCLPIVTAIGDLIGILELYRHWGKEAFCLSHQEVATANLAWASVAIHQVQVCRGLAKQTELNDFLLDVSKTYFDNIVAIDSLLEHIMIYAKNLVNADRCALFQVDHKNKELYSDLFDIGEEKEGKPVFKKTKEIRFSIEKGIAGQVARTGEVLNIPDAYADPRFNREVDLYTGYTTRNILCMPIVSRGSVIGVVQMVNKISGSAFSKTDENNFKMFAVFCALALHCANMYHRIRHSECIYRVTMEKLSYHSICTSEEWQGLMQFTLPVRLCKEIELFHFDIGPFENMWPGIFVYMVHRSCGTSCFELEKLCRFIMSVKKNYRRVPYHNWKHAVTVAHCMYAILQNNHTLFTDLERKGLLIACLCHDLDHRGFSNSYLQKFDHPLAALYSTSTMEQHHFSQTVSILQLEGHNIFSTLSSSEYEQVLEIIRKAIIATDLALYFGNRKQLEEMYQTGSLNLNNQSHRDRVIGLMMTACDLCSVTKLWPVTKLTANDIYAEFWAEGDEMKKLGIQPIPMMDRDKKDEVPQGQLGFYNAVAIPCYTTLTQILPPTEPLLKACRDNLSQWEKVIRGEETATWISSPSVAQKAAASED
In general terms: Fluorescence polarisation rises when a labelled molecule tumbles more slowly, as on binding a larger partner.

Assay [1] has as its system PDE1A/B/C, PDE2A, PDE3A/B, PDE4A/B/C/D, PDE5A, PDE7A, PDE8A, PDE9A. The experiment in a line: PDE selectivity panel, fluorescence polarization, single dose 5 μmol/L. It counts as biochemical. Conditions: concentrations up to 5 μmol/L.

Turning to `Cc1ccc2c(=O)n(-c3ccc(F)cc3)c(CCN3C(=O)c4cccc(OC(C)C)c4C3=O)nc2c1` [compound 9, 2-(2-(3-(4-Fluorophenyl)-7-methyl-4-oxo-3,4-dihydroquinazolin-2-yl)ethyl)-4-isopropoxyisoindoline-1,3-dione], the midpoint of inhibition at PDE10A, the IC50, lay at 2.07 nM. The “inhibition of other PDE subtypes” value in assay [1] is “no significant inhibition”.
